{
  "source": "paper PMC3356170",
  "about": "(International Journal of Nanomedicine, 2012)",
  "key": {"[1]": {"experiment": "Pharmacokinetics of two formulations in rats", "type": "in vivo, Sprague-Dawley (SD) rats", "how_it_was_run": "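SD rats (N = 6 per group) received 5 mg/kg intravenously or orally, dissolved in 0.9% NaCl. Blood was taken at set time points and centrifuged (3500 rpm, 10 min). Plasma (180 μL) was mixed with cantharidin internal standard and methanol (800 μL) and spun at 10,000 rpm for 10 min. NCTD was measured by LC-MS/MS (C18, 35°C; MRM m/z 185.0→141.1) against matrix-matched calibration from 0.1025 to 10.25 μg/mL, using peak-area ratio to internal standard. Group means gave parameters.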"}, "[2]": {"experiment": "Tissue distribution and elimination in mice", "type": "in vivo, ICR mice", "conditions": "after intravenous administration (table title)", "how_it_was_run": "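ICR mice (six per group) were used. Blood was drawn from the eye socket vein at each sampling time. After cervical dislocation, heart, liver, kidney, spleen and lung were excised, rinsed in saline, blotted and weighed. Bile was taken from the gall bladder by syringe. Tissues and fluids were homogenized and processed as for plasma. NCTD was quantified by LC-MS/MS.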"}, "[3]": {"experiment": "Survival time and urine output of dosed rats", "type": "in vivo"}, "[4]": {"conditions": "intravenous administration (5 mg/kg), N = 6, mean ± SD"}, "[5]": {"conditions": "oral administration (5 mg/kg), N = 6, mean ± SD"}},
  "data": [
    {"smiles": "O=C1OC(=O)[C@H]2[C@@H]1[C@@H]1CC[C@H]2O1", "note": "[NCTD, Norcantharidin]", "values": [
      {"measurement": "AUC0-t", "setting": "[1]; [4]", "value": "9790 ± 1260", "unit": "ng·h/mL"},
      {"measurement": "AUC0-∞", "setting": "[1]; [4]", "value": "10770 ± 2340", "unit": "ng·h/mL"},
      {"measurement": "CL", "setting": "[1]; [4]", "value": "0.12 ± 0.02", "unit": "L/h"},
      {"measurement": "MRT", "setting": "[1]; [4]", "value": "0.34 ± 0.10", "unit": "h"},
      {"measurement": "Vd", "setting": "[1]; [4]", "value": "0.82 ± 0.45", "unit": "L/kg"},
      {"measurement": "t1/2(α) distribution half-life", "setting": "[1]; [4]", "value": "0.26 ± 0.06", "unit": "h"},
      {"measurement": "t1/2(β)", "setting": "[1]; [4]", "value": "2.63 ± 0.82", "unit": "h"},
      {"measurement": "AUC0-t", "setting": "[1]; [5]", "value": "3850 ± 660", "unit": "ng·h/mL"},
      {"measurement": "AUC0-∞", "setting": "[1]; [5]", "value": "3870 ± 690", "unit": "ng·h/mL"},
      {"measurement": "CL", "setting": "[1]; [5]", "value": "0.32 ± 0.05", "unit": "L/h"},
      {"measurement": "Cmax", "setting": "[1]; [5]", "value": "1210 ± 230", "unit": "ng/mL"},
      {"measurement": "MRT", "setting": "[1]; [5]", "value": "5.49 ± 4.58", "unit": "h"},
      {"measurement": "Tmax", "setting": "[1]; [5]", "value": "1.50 ± 0.44", "unit": "h"},
      {"measurement": "Vd", "setting": "[1]; [5]", "value": "9.48 ± 6.59", "unit": "L/kg"},
      {"measurement": "t1/2(a)", "setting": "[1]; [5]", "value": "0.56 ± 0.43", "unit": "h"},
      {"measurement": "t1/2(α)", "setting": "[1]; [5]", "value": "0.72 ± 0.68", "unit": "h"},
      {"measurement": "t1/2(β)", "setting": "[1]; [5]", "value": "5.08 ± 4.79", "unit": "h"},
      {"measurement": "oral bioavailability", "setting": "[1]; oral versus intravenous administration, 5 mg/kg", "value": 39.3, "unit": "%"},
      {"measurement": "Te (targeted efficiency)", "setting": "[2]; Bile", "value": 2.33},
      {"measurement": "Te (targeted efficiency)", "setting": "[2]; Blood", "value": 30.74},
      {"measurement": "Te (targeted efficiency)", "setting": "[2]; Heart", "value": 14.99},
      {"measurement": "Te (targeted efficiency)", "setting": "[2]; Kidney", "value": 11.72},
      {"measurement": "Te (targeted efficiency)", "setting": "[2]; Liver", "value": 10.07},
      {"measurement": "Te (targeted efficiency)", "setting": "[2]; Lung", "value": 22.72},
      {"measurement": "Te (targeted efficiency)", "setting": "[2]; Spleen", "value": 7.44},
      {"measurement": "survival time of rats", "setting": "[3]; NCTD group", "value": "about 24 hours"},
      {"measurement": "urine output compared with normal rats", "setting": "[3]; after dosing", "value": "one-third of normal"}
    ]}
  ]
}
